Results: paper PMC3061052 (Nucleic Acids Research, 2010)
Numbering of substitutions follows the chain as printed. Entries after “also recorded” stand apart in the source; their conditions may differ.

Legend:
NpmA (wild-type) = molecular target: T1, NpmA (wild-type) (Escherichia coli, UniProt A8C927); assay: ITC titration of wild-type NpmA with cofactor; type: binding
T1 sequence (A8C927 1-219): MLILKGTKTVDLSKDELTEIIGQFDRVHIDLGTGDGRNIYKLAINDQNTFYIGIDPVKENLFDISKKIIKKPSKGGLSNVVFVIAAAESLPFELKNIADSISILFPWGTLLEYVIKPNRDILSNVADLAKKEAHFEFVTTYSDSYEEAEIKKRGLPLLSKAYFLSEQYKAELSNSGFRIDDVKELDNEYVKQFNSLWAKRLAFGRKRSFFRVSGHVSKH

NpmA D30A = molecular target: T2, NpmA D30A (Escherichia coli, UniProt A8C927, D30A); assay: ITC titration of NpmA D30A variant with cofactor; type: binding; conditions: 20°C
T2 sequence (A8C927 1-219 D30A): T1 sequence (A8C927 1-219) with D30A

NpmA D55A = molecular target: T3, NpmA D55A (Escherichia coli, UniProt A8C927, D55A); assay: ITC titration of NpmA D55A variant with cofactor; type: binding; conditions: 20°C
T3 sequence (A8C927 1-219 D55A): T1 sequence (A8C927 1-219) with D55A

NpmA E88A = molecular target: T4, NpmA E88A (Escherichia coli, UniProt A8C927, E88A); assay: ITC titration of NpmA E88A variant with cofactor; type: binding; conditions: 20°C
T4 sequence (A8C927 1-219 E88A): T1 sequence (A8C927 1-219) with E88A

NpmA S195A = molecular target: T5, NpmA S195A (Escherichia coli, UniProt A8C927, S195A); assay: ITC titration of NpmA S195A variant with cofactor; type: binding; conditions: 20°C
T5 sequence (A8C927 1-219 S195A): T1 sequence (A8C927 1-219) with S195A

[1] = test system: E. coli BL21(DE3)pLysS cells carrying recombinant pET-25b(+) vector with different npmA variants; assay: Kanamycin MIC dilution assay in cells carrying npmA variants; type: cell-based, Escherichia coli
In short: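 BL21(DE3)pLysS cells with pET-25b(+) npmA variants were grown overnight, diluted 100-fold in LB with ampicillin (100 mg/l) and chloramphenicol (34 mg/l), and grown to OD600 1. Cells were inoculated into the same medium with kanamycin at 0.5–1024 mg/l in twofold steps and incubated 18 h at 37°C. MIC was the lowest kanamycin concentration preventing visible growth.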

Nc1ncnc2c1ncn2[C@@H]1O[C@H](CSCC[C@H](N)C(=O)O)[C@@H](O)[C@H]1O [AdoHcy, S-adenosylhomocysteine]
N (ITC single site fit) for AdoHcy (NpmA (wild-type)): 1.0 | Kd for AdoHcy (NpmA D30A): completely lost their ability to interact; also recorded: No binding | Kd for AdoHcy (NpmA D55A): completely lost their ability to interact; also recorded: No binding | Kd for AdoHcy (NpmA E88A): completely lost their ability to interact; also recorded: No binding

C[S+](CC[C@H](N)C(=O)[O-])C[C@H]1O[C@@H](n2cnc3c(N)ncnc32)[C@H](O)[C@@H]1O (stereo partly shown) [AdoMet, S-adenosylmethionine]
N (ITC single site fit) for AdoMet (NpmA (wild-type)): 1.1 | Kd (NpmA (wild-type); Kd for AdoMet, ITC, 20°C, no 30S subunit): 18 µM | Kd for AdoMet (NpmA D30A): completely lost their ability to interact; also recorded: No binding | Kd for AdoMet (NpmA D55A): completely lost their ability to interact; also recorded: No binding | Kd for AdoMet (NpmA S195A): complete loss of AdoMet binding; also recorded: No binding | Kd for AdoMet (NpmA E88A): completely lost their ability to interact; also recorded: No binding

NC[C@H]1O[C@H](O[C@H]2[C@H](O)[C@@H](O[C@H]3O[C@H](CO)[C@@H](O)[C@H](N)[C@H]3O)[C@H](N)C[C@@H]2N)[C@H](O)[C@@H](O)[C@@H]1O [Kanamycin, kanamycin]
Kanamycin MIC ([1]; Negative control (empty vector), 18 h at 37°C): 4 to 8 µg/mL | Kanamycin MIC ([1]; cells expressing NpmA D30A): 8 µg/mL | Kanamycin MIC ([1]; cells expressing NpmA D55A): 512 µg/mL | kanamycin MIC compared to the wt NpmA ([1]; cells expressing NpmA D55A): 50% | Kanamycin MIC ([1]; cells expressing NpmA E88A): 1024 µg/mL | Kanamycin MIC ([1]; cells expressing NpmA F177A): 1024 µg/mL | Kanamycin MIC ([1]; cells expressing NpmA K199A): 1024 µg/mL | Kanamycin MIC ([1]; cells expressing NpmA P106A): 1024 µg/mL | Kanamycin MIC ([1]; cells expressing NpmA R200A): 1024 µg/mL | Kanamycin MIC ([1]; cells expressing NpmA R205A): 1024 µg/mL | Kanamycin MIC ([1]; cells expressing NpmA S195A): 1024 µg/mL | Kanamycin MIC ([1]; cells expressing NpmA T109A): 1024 µg/mL | Kanamycin MIC ([1]; cells expressing NpmA W107A): 8 µg/mL | Kanamycin MIC ([1]; cells expressing NpmA W197A): 8 µg/mL | Kanamycin MIC ([1]; cells expressing NpmA-wt): 1024 µg/mL
